Test results from paper PMC6368469 (Journal of clinical pharmacology, 2018).
“And” between values parts separate entries of the source, which are not always exact repeats. Equal entries are not always repeated. Structures can show the parent of a compound that is named as a salt. Where two headings read alike, the source gives them in different places.

Columns and labels:
[1] = assay type: in vivo, human; conditions: for Cmax / Cmin / AUC(0-t): plasma; for Cl/F: dose/AUC0–12
[2] = Umbilical cord blood and maternal plasma concentrations at delivery; assay type: in vivo, human; conditions: 15 patients, detection limit 0.039 μg/mL; for Detected in maternal plasma samples: number of samples at delivery; for Detected in cord plasma samples: number of samples
[3] = Clinical and laboratory safety monitoring of mothers and infants; assay type: in vivo, human
[4] = Stability in stored plasma; assay type: in vitro ADME; conditions: plasma stored at −20°C
Method in brief: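 Human plasma from study participants, stored at −20°C. Test compound and its metabolite were quantified together by reversed-phase HPLC-UV after acetonitrile protein precipitation. Supernatant was injected onto a C-18 column and eluted isocratically with 10mM potassium phosphate pH 4.2:ACN (62:38 v/v) at 1.2 mL/min. Detection was at 206 nm, with a detection limit of 0.039 μg/mL. Validation QC samples spanned multiple concentrations.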

HIV = conditions: cited from earlier work
[5] = cited from earlier work
[6] = cited from earlier work; remark: listed apart in the source
[7] = 1875mg BID 3rd trimester vs 1250mg BID postpartum, (90% CI)
[8] = 3rd trimester, nelfinavir 1875mg BID, median (IQR), n = 18
[9] = postpartum, nelfinavir 1250mg BID, median (IQR), n=16
[10] = 1875mg BID 3rd trimester vs 1250mg BID postpartum, (90% CI), listed as Nelfinavir

Cc1c(O)cccc1C(=O)N[C@@H](CSc1ccccc1)[C@H](O)CN1C[C@H]2CCCC[C@H]2C[C@H]1C(=O)NC(C)(C)CO [M8, hydroxyl-tert-butylamide]
Cmin geometric mean ratio 3rd trimester/postpartum [1, 7]: 0.78 (0.40–1.26)
M8/NFV AUC ratio [1, 8]: 0.11 (0.08–0.22)
Cmax [1, 8]: 0.66 (0.48–1.12) μg/mL
Cmin [1, 8]: 0.11 (0.05–0.15) μg/mL
Cmax [1, 9]: 1.20 (1.07–1.71) μg/mL
Cmin [1, 9]: 0.14 (0.04–0.21) μg/mL
M8/NFV AUC ratio [1, 9]: 0.30 (0.17–0.35)
Detected in maternal plasma samples [2]: 10
Detected in cord plasma samples [2]: 3

Cc1c(O)cccc1C(=O)N[C@@H](CSc1ccccc1)[C@H](O)CN1C[C@H]2CCCC[C@H]2C[C@H]1C(=O)NC(C)(C)C [NFV, Nelfinavir mesylate]
AUC0–12 geometric mean ratio 3rd trimester/postpartum [1, 7]: 0.98 (0.71–1.35)
Cl/F geometric mean ratio 3rd trimester/postpartum [1, 7]: 1.54 (1.12–2.11)
Cmax geometric mean ratio 3rd trimester/postpartum [1, 7]: 1.06 (0.85–1.34)
Cmin geometric mean ratio 3rd trimester/postpartum [1, 7]: 0.90 (0.71–1.16)
AUC0–12 geometric mean ratio 3rd trimester/postpartum [1, 10]: 0.98
Cl/F geometric mean ratio 3rd trimester/postpartum [1, 10]: 1.54
Participants with AUC0–12 above target (18.5 μg h/mL) ([1]; 3rd trimester, 1875 mg twice daily, 15 of 18): 83%
Cl/F [1, 8]: 54.9 (40.4–68.9) L/h
AUC(0-t) ([1]; female, human, 1250 mg): 33500 ng·h/mL and 58.9 µM·h
Cmax ([1]; female, human, 1250 mg): 5000 ng/mL
AUC(0-t) ([1]; female, human, 1875 mg): 34200 ng·h/mL and 60.2 µM·h
Patients with increased Cl/F during 3rd trimester compared to the postpartum period ([1]; number of pregnant patients): 11 out of 18
Cmin [1, 8]: 0.47 (0.35–1.33) μg/mL
Cmin [1, 9]: 0.52 (0.22–0.80) μg/mL
Participants with AUC0–12 above target (18.5 μg h/mL) ([1]; postpartum, 1250mg twice daily, 14 of 16): 88%
Cl/F [1, 9]: 37.4 (28.7–43.7) L/h
Detected in maternal plasma samples [2]: 13 out of 15
Detected in cord plasma samples [2]: 10 out of 15
Grade 3–4 adverse events treatment-related ([3]; 18 patients): none were determined to be treatment-related
Safety concerns ([3]; increased dose 1875 mg twice daily in third trimester): No major safety concerns were noted
Stability in plasma [4]: stable
Activity against HIV (HIV): moderately potent activity
Subjects meeting the AUC target during the 3rd trimester ([5]; in vivo, 1250 mg): 56%
Placental crossing ([5]; in vivo): crossed the placenta poorly
10th percentile AUC0–12 (target AUC) ([5]; non-pregnant historical controls): 18500 ng·h/mL

CC(C)CN(C[C@@H](O)[C@H](Cc1ccccc1)NC(=O)O[C@H]1CO[C@H]2OCC[C@H]21)S(=O)(=O)c1ccc(N)cc1 [darunavir]
AUC and Cmax in pregnancy ([6]; standard dosing): substantially decreased

Cc1cc(C#N)cc(C)c1Oc1nc(Nc2ccc(C#N)cc2)nc(N)c1Br [etravirine]
Exposure during pregnancy [6]: increased
